# Measurements published in the EternaBench riboswitch data.
# Assays:
# MS2 coat protein [1] = assay: apparent Kd, MS2 coat protein; higher = weaker binding; RNA-MaP array
# In short: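 The designed RNAs, transcribed from sequenced DNA templates on an Illumina sequencing chip, were incubated with fluorescently labeled MS2 coat protein at room temperature. Protein ranged from 1.5 nM to 3 μM, with 0.8–1.5 h incubation at the lowest and 10–20 min at the highest concentrations, in Tris-HCl pH 7.5 buffer with KCl, MgCl2, BSA, DTT, tRNA and Tween20, with or without input ligand. The median of per-cluster binding-curve fits gives the apparent Kd, and designs measured on fewer than 10 clusters were excluded.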
# MS2 coat protein [2] = assay: apparent Kd, MS2 coat protein; higher = weaker binding; RNA-MaP array; FMN 200 µM where present
# In short: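 Designs were transcribed by stalled E. coli RNA polymerase on Illumina sequencing-chip clusters. They were titrated with SNAP-549-labelled MS2 coat protein from 0.7 or 1.5 nM, doubling to 3 µM, without and then with constant ligand. Buffer: 100 mM Tris-HCl pH 7.5, 80 mM KCl, 4 mM MgCl2, BSA, DTT, yeast tRNA, Tween-20. Green signal was normalised to red-channel RNA signal and control-cluster median Fmax. Apparent Kd is the median of filtered per-cluster binding-curve fits.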
# [3] = designed as: ON switch for flavin mononucleotide, no ligand
# [4] = ligand present: flavin mononucleotide, designed as: ON switch for flavin mononucleotide
# [5] = designed as: OFF switch for flavin mononucleotide, no ligand
# [6] = ligand present: flavin mononucleotide, designed as: OFF switch for flavin mononucleotide
sequence,measurement,setting,value
UUCAUCAACACAGGAUAUUCCGUCACAUGAGGAUCACCCAUGUAGCGCGUAGAUUACGGGCUUUCGAAGAAGGGUGUAAAGUCC,apparent Kd,MS2 coat protein [1]; [3],54.2 nM
same,apparent Kd,MS2 coat protein [1]; [4],43.3 nM
UCGGAAAAGAAAGGAUAUCGCAUGGAUUGUUGUCGAGAAGGUUCAAAUCGACAUGAGGAUCACCCAUGUCGAGUCCAUACUCCU,apparent Kd,MS2 coat protein [1]; [3],76 nM
same,apparent Kd,MS2 coat protein [1]; [4],53.7 nM
AACCACGAGUCGGCCGCCACUUGCAACUAGUUUCAGAAGCAGAAACAUGAGGAUCACCCAUGUCGAAGGACCGGGACUUUACAGG,apparent Kd,"MS2 coat protein [1]; designed as: ON switch for tryptophan, no ligand",23.2 nM
same,apparent Kd,"MS2 coat protein [1]; ligand present: tryptophan, designed as: ON switch for tryptophan",18.7 nM
GGAAUGUGAGGAUAUAGGUGACCAAUACAAAACACAAAGAUCUAGAAGGCACAUGAGGAUCACCCAUGUAUACG,apparent Kd,MS2 coat protein [1]; [5],19.9 nM
same,apparent Kd,MS2 coat protein [1]; [6],17.9 nM
CGUACAGUCGAAGGAUAUUCGCGGGAGUUUGCCGAAGAAGGUCGCUAGUAGGGUGACAUGCUGUGACAUGAGGAUCACCCAUGU,apparent Kd,MS2 coat protein [1]; [5],165 nM
same,apparent Kd,MS2 coat protein [1]; [6],239 nM
UUUAAGAGAGGAUAUGUAGAAUAUAACAUGAGGAUCACCCAUGUACAGAGUGUUAAAGUCACAGAAGGCUCCAUGU,apparent Kd,MS2 coat protein [1]; [5],27.5 nM
same,apparent Kd,MS2 coat protein [1]; [6],20.6 nM
AAUGCGAGACUAGGAUAUUGCAUUCAACUCGUGCAAGAAGGAGUCGUUUCAUACAUGAGGAUCACCCAUGUCCAUAUUUCUCAA,apparent Kd,MS2 coat protein [1]; [3],14.5 nM
same,apparent Kd,MS2 coat protein [1]; [4],7.44 nM
UGUGGAACGGAAGGAUAUGGUCACCGAUGGUCUCCAGAAGGUCCGGGUGACCGAACAAUACAUGAGGAUCACCCAUGUAGCAAA,apparent Kd,MS2 coat protein [1]; [5],7 nM
same,apparent Kd,MS2 coat protein [1]; [6],6.84 nM
CUUAUGAUCGAGGAUAUCACAAAUGGGCAGCGUUGAGAAGGCGACACAUGAGGAUCACCCAUGUAAUCAACAGU,apparent Kd,MS2 coat protein [1]; [5],18.4 nM
same,apparent Kd,MS2 coat protein [1]; [6],15.9 nM
GGACGGUGGUGAGGAUAUUGUCACAUGAGGAUCACCCAUGUCGUCUGGGAGCGGACUCCUCGGUCCAAGAAGGCACGACCAGCC,apparent Kd,MS2 coat protein [1]; [5],246 nM
same,apparent Kd,MS2 coat protein [1]; [6],431 nM
GCAAAGAAAGCAGUGUAAACAUGAGGAUCACCCAUGUGAUGGAGAAGGUAUAGGCUGGUCGUAUAUAAGGAUAUCCUAAGCAAA,apparent Kd,MS2 coat protein [1]; [3],18.6 nM
same,apparent Kd,MS2 coat protein [1]; [4],17.6 nM
GCGACAUGAGGAUCACCCAUGUGCCUCGUGUUAUUCUCUUUAAGAAGGAACGGGUAGCUCUAUUGUUAGGAUAUUAAUGGAAUU,apparent Kd,MS2 coat protein [1]; [5],689 nM
same,apparent Kd,MS2 coat protein [1]; [6],724 nM
UGAGUGAAGGAGAAGGGUCUUCAGGAAAUACGGAAAUAACAUGAGGAUCACCCAUGUUCAAGCAGACAGGAUAUCCAAUGUUGG,apparent Kd,MS2 coat protein [1]; [3],18.8 nM
same,apparent Kd,MS2 coat protein [1]; [4],14.6 nM
AUCAUGAUUUUAGGAUAUAUGACGUUAUACAAUGGACAUGAGGAUCACCCAUGUAGUCGCGCUCUAUAGAAGGAAAGCUCAGUU,apparent Kd,MS2 coat protein [1]; [5],44.1 nM
same,apparent Kd,MS2 coat protein [1]; [6],36.5 nM
AGAGCCUCGUGAGGAUAUACAUGAGGAUCACCCAUGUAAAUGGAAGAACGGAGGAAACUCCGAAUGUAGAAGGCACGAGGCUCA,apparent Kd,MS2 coat protein [2]; [5],149 nM
same,apparent Kd,MS2 coat protein [2]; [6],1240 nM
AAACAUGUCCGAGGAUAUCUGAGAUCACUUUCAAGAGAAGGCGGACAUGAGGAUCACCCAUGUCUCUCCUCAUCAACUCCAAAU,apparent Kd,MS2 coat protein [2]; [5],8.01 nM
same,apparent Kd,MS2 coat protein [2]; [6],41.9 nM
ACGGCAGUCGAAGGAUAUGGUUACAUGAGGAUCACCCAUGUCUAGGUUCUUAAAUAGUAUAAUUUCCAGAAGGUCGAAGGCCUA,apparent Kd,MS2 coat protein [2]; [5],29.4 nM
same,apparent Kd,MS2 coat protein [2]; [6],35.5 nM
AUCAGCUCGUCAGGAUAUACGUCAGUGCGUCAGCAGUGUGGUAAGAUCACAUGAGGAUCACCCAUGUAGAAGGGACGAGCUGAU,apparent Kd,MS2 coat protein [2]; [5],161 nM
same,apparent Kd,MS2 coat protein [2]; [6],621 nM
CCCAAACUUGGGUUUAAUGGUUCAUAGGAUAUGCUUGUACAUGAGGAUCACCCAUGUACUAUUGUGCAGAAGGGUGCAUGGCAA,apparent Kd,MS2 coat protein [2]; [3],39.8 nM
same,apparent Kd,MS2 coat protein [2]; [4],26.3 nM
AGUGUCAUCGAGAAGGCCUCGACAUGAGGAUCACCCAUGUUGUAACAUGGGAGGAUAUCGAUGAUACAGCUACGUUUCGUAGCA,apparent Kd,MS2 coat protein [2]; [3],767 nM
same,apparent Kd,MS2 coat protein [2]; [4],394 nM
UUUUAACAUGAGGAUCACCCAUGUGAGGAUAUCGAAAUUUAUAUUAAUAUUAUUUAUUCGAGAAGGCACAUUUU,apparent Kd,MS2 coat protein [2]; [5],120 nM
same,apparent Kd,MS2 coat protein [2]; [6],145 nM
